The structures appear in SMILES notation. Values after ≈ are worked out from the molar mass of the structure shown.

The term MIC denotes the smallest concentration in the dilution series that meets the test's criterion for growth inhibition. A word on the MIC80: it is the lowest concentration that inhibits either 80% of growth or 80% of the strains tested, depending on the study. Higher therefore signals weaker potency. A word on the Kd: it is the concentration at which binding is half-saturated. High values mean a looser complex, low ones a tighter complex.

Experiment [1] concerns Candida albicans. In words: Binding affinity to Candida albicans CYP56 assessed as dissociation constant for enzyme-substrate complex by spectrophotometry. In short, it runs like this:
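His-tagged CYP56 expressed in E. coli BL21(DE3) and Ni2+-NTA purified; 2 μM enzyme in 0.1 M potassium phosphate (pH 7.4) with 20% glycerol. N-formyl tyrosine titrated from 26 to 253 μM, with spectra read at 320–470 nm until saturation. ΔA390-412 fitted to the Hill equation by nonlinear regression. A Hill plot gave ks (enzyme–substrate dissociation constant) and Hill number.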

Experiment [2] has as its system Candida albicans. Nature of the experiment: Antimicrobial activity against Candida albicans YNM11 harboring cyp56delta::FRT/cyp56::FRT mutant gene by Etest method. It counts as functional.
The subject of experiment [3] is Candida albicans. Nature of the experiment: Antimicrobial activity against wild type Candida albicans SC5314 by Etest method. It counts as functional.
Experiment [4] has as its system Candida albicans. In words: Antimicrobial activity against Candida albicans YNM12 harboring cyp56delta::FRT/cyp56::FRT/RP10-CYP56 mutant gene by Etest method. It counts as functional.
A short description of experiment [5]: Binding affinity to Candida albicans CYP56 by spectrophotometry. The essentials:
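His-tagged C. albicans CYP56 was expressed in E. coli BL21(DE3) and purified on Ni2+-NTA agarose, then used at 2 μM. Azole in DMSO was titrated stepwise (23–684 nM across the drugs), scanning 350–500 nm. Kd was taken from ΔA430-412 versus azole concentration by Levenberg-Marquardt nonlinear regression of the Hill equation.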

`O=CN[C@@H](Cc1ccc(O)cc1)C(=O)O`: in the experiment on Candida albicans [1], the Ks turned out to be 26 µM.
In the case of `C[C@@H]1[C@H](O)[C@@H](C)/C=C/C=C/C=C/C=C/C=C/C=C/C=C/[C@H](O[C@@H]2O[C@H](C)[C@@H](O)[C@H](N)[C@@H]2O)C[C@@H]2O[C@](O)(C[C@@H](O)C[C@@H](O)[C@H](O)CC[C@@H](O)C[C@@H](O)CC(=O)O[C@H]1C)C[C@H](O)[C@H]2C(=O)O` [AMPHOTERICIN B], the MIC against Candida albicans [2] and against Candida albicans [3] was 1 µg/mL (≈ 1.08 µM) each time.
In the case of `CC[C@H](C)C[C@H](C)CCCCCCCCC(=O)N[C@H]1C[C@@H](O)[C@@H](NCCN)NC(=O)[C@@H]2[C@@H](O)CCN2C(=O)[C@H]([C@H](O)CCN)NC(=O)[C@H]([C@H](O)[C@@H](O)c2ccc(O)cc2)NC(=O)[C@@H]2C[C@@H](O)CN2C(=O)[C@H]([C@@H](C)O)NC1=O` [CASPOFUNGIN], the MIC80 is 0.015 µg/mL (≈ 0.0137 µM) against Candida albicans [3] and 0.03 µg/mL (≈ 0.0274 µM) against Candida albicans [4].
Turning to `OC(Cn1cncn1)(Cn1cncn1)c1ccc(F)cc1F` [FLUCONAZOLE], the dissociation constant (Kd) in experiment [5] stood at 230 nM. Besides, the MIC80 against Candida albicans [2] and in the experiment on Candida albicans [3] was 0.06 µg/mL (≈ 0.196 µM) each time.
Take `CCC(C)n1ncn(-c2ccc(N3CCN(c4ccc(OCC5COC(Cn6cncn6)(c6ccc(Cl)cc6Cl)O5)cc4)CC3)cc2)c1=O` (configuration not stated) [ITRACONAZOLE]: the Kd in experiment [5] amounted to 100 nM.
In the case of `C[C@@H](c1ncncc1F)[C@](O)(Cn1cncn1)c1ccc(F)cc1F` [VORICONAZOLE], binding in experiment [5] was put at a Kd of 510 nM. The MIC80 against Candida albicans [2] and in the experiment on Candida albicans [3] was 0.007 µg/mL (≈ 0.02 µM) each time.

The values are drawn from ChEMBL document CHEMBL1275515, “CYP56 (Dit2p) in Candida albicans: characterization and investigation of its role in growth and antifungal drug susceptibility” (Antimicrob Agents Chemother, 2008).
